According to ChEMBL document CHEMBL1148785, “Second generation tetrahydroquinoline-based protein farnesyltransferase inhibitors as antimalarials” (J Med Chem, 2007):

Columns and labels:
Plasmodium falciparum [1] = assay: Inhibition of Plasmodium falciparum protein farnesyltransferase at 5 nM by scintillation proximity assay
Plasmodium falciparum [2] = assay: Antimalarial activity against Plasmodium falciparum K1; format: functional; settings: Plasmodium falciparum, K1; read-out: ED50 (the source's name)
Procedure, shortened: (§1)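 Asynchronous culture in type A+ erythrocytes at 0.5% parasitemia and 0.5% hematocrit, grown in RPMI-1640 with 20% heat-inactivated human A+ plasma. Compound was serially diluted from a top final 5 µM, with DMSO vehicle as 100% growth. Plates ran 48 h at 37 °C under 5% CO2/5% O2/90% N2, then [3H]-hypoxanthine (0.3 µCi) for 24 h. Filter-harvested counts were corrected for the uninfected-RBC background. ED50 by linear regression; duplicates averaged.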

Plasmodium falciparum [3] = assay: Inhibition of Plasmodium falciparum protein farnesyltransferase at 50 nM by scintillation proximity assay
Plasmodium falciparum [4] = assay: Antimalarial activity against Plasmodium falciparum 3D7; format: functional; settings: Plasmodium falciparum, 3D7; read-out: ED50 (the source's name); procedure, shortened: as §1
Plasmodium falciparum [5] = assay: Inhibition of Plasmodium falciparum protein farnesyltransferase at 0.5 nM by scintillation proximity assay

Row | Compound | inhibition (Plasmodium falciparum [1]) [%] | EC50 (Plasmodium falciparum [2]) [nM] | inhibition (Plasmodium falciparum [3]) [%] | EC50 (Plasmodium falciparum [4]) [nM] | inhibition (Plasmodium falciparum [5]) [%]
1 | Cn1cncc1CN1CC(N(CC2CCN(C(=O)c3cccs3)CC2)S(=O)(=O)c2ccccn2)Cc2cc(C#N)ccc21 (stereo not given) | 35 | 81 | 99 | 70 | 87
2 | Cn1cncc1CN1CC(N(Cc2ccccc2F)S(=O)(=O)c2ccccn2)Cc2cc(C#N)ccc21 (stereo not given) | 82 | 1250 | 100 | 230 | 19
3 | CN(CCCCN(C1Cc2cc(C#N)ccc2N(Cc2cncn2C)C1)S(=O)(=O)c1ccccn1)C(=O)OC(C)(C)C (stereo not given) | 78 | 270 | 98 | 320 | 27
4 | Cc1c(S(=O)(=O)N(Cc2ccc(S(C)(=O)=O)cc2)C2Cc3cc(C#N)ccc3N(Cc3cncn3C)C2)ncn1C (stereo not given) | 70 | 450 | 92 | 320 | 23
5 | COC(=O)N1CCC(CN(C2Cc3cc(C#N)ccc3N(Cc3cncn3C)C2)S(=O)(=O)c2ccc(OC)cc2)CC1 (stereo not given) | 79 | 190 | 98 | 170 | 14
6 | Cn1cc(S(=O)(=O)N(Cc2ccccc2F)C2Cc3cc(C#N)ccc3N(Cc3cncn3C)C2)cn1 (stereo not given) | 62 | 175 | 94 | 175 | 23
7 | Cn1cncc1CN1CC(N(Cc2ccccc2F)S(C)(=O)=O)Cc2cc(C#N)ccc21 (stereo not given) | 7 | > 5000 | 51 | 600 | 0
8 | CCS(=O)(=O)N(CC1CCN(C(=O)OC)CC1)C1Cc2cc(C#N)ccc2N(Cc2cncn2C)C1 (stereo not given) | 0 | > 5000 | 44 | 4100 | 0
9 | Cn1cncc1CN1CC(N(CC2CCN(S(=O)(=O)c3ccccc3)CC2)S(=O)(=O)c2ccccn2)Cc2cc(C#N)ccc21 (stereo not given) | 7 | 280 | 96 | 275 | 67
10 | COC(=O)CN(C1Cc2cc(-c3ccccc3)ccc2N(Cc2cn(C)cn2)C1)S(=O)(=O)c1cn(C)cn1 (stereo not given) | 87 | 350 | 99 | 375 | 37
11 | Cn1cnc(S(=O)(=O)N(CCc2ccsc2)C2Cc3cc(C#N)ccc3N(Cc3cncn3C)C2)c1 (stereo not given) | 100 | 4.2 | 100 | 6.2 | 86
12 | Cn1cnc(S(=O)(=O)N(CCCN)C2Cc3cc(C#N)ccc3N(Cc3cncn3C)C2)c1 (stereo not given) | 5 | 4600 | 60 | > 5000 | 5
13 | COCCCCCN(C1Cc2cc(C#N)ccc2N(Cc2cncn2C)C1)S(=O)(=O)c1ccccn1 (stereo not given) | 65 | 932 | 96 | 189 | 17
14 | Cn1cncc1CN1CC(N(CCn2ccc3ccccc32)S(=O)(=O)c2ccccn2)Cc2cc(C#N)ccc21 (stereo not given) | 79 | 400 | 98 | 370 | 10
15 | Cn1cnc(CN2CC(N(CC(=O)NC(C)(C)C)S(C)(=O)=O)Cc3cc(-c4ccccc4)ccc32)c1 (stereo not given) | 0 | > 5000 | 2 | > 5000 | 0
16 | Cn1cncc1CN1CC(N(CCn2cccn2)S(=O)(=O)c2ccccn2)Cc2cc(C#N)ccc21 (stereo not given) | 96 | 20 | 99 | 13 | 68
17 | Cn1cnc(S(=O)(=O)N(Cc2ccccn2)C2Cc3cc(C#N)ccc3N(Cc3cncn3C)C2)c1 (stereo not given) | 96 | 36 | 98 | 10 | 25
18 | Cn1cncc1CN1CC(N(Cc2ccccc2F)S(=O)(=O)c2cccc3nsnc23)Cc2cc(C#N)ccc21 (stereo not given) | 28 | 1000 | 74 | 700 | 4
19 | CC(C)S(=O)(=O)N1CCC(CN(C2Cc3cc(C#N)ccc3N(Cc3cncn3C)C2)S(=O)(=O)c2ccccn2)CC1 (stereo not given) | 17 | 55 | 96 | 75 | 89
20 | Cn1cnc(S(=O)(=O)N(CCc2ccccc2C(F)(F)F)C2Cc3cc(C#N)ccc3N(Cc3cncn3C)C2)c1 (stereo not given) | 82 | 70 | 99 | 65 | 8
21 | COC(=O)N1CCC(CN(C2Cc3cc(C#N)ccc3N(Cc3cncn3C)C2)S(=O)(=O)c2cncn2C)CC1 (stereo not given) | 99 | 1.6 | 99 | 3 | 72
